Compounds with a hit are over-represented: about 3.8% of the library has one in this group of screens.
FN deposit inh: fibronectin deposition inhibition; AH1F fibroblasts, Alexa488-fibronectin deposition fluorescence, overnight; inhibition, % at 12.6 µM; 0.086% of 350,000 active; AID 743247;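 active means mean inhibition across replicates of 30% or more, regardless of how many single replicates reach that level; inconclusive means mean under 30% yet at least half of replicates reach 30%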;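 further: positive control wells lacked labelled fibronectin entirely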
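Material: AH1F fibroblast monolayer depositing Alexa488-labelled fibronectin into matrix | Input: 10000 AH1F cells/well | Medium: DMEM plus 2% serum, read in PBS | Reagent: Alexa488-fibronectin, 24 nM final in well | Compound dosing: One dose per compound, pinned | Schedule: 1 h adhesion, overnight exposure | Measured by: Fluorescence at 485 nm excitation, 525 nm emission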
DENV2 CPE: DENV2-induced cell death inhibition; DENV2-infected cells, cytopathic effect rescue, plate reader; CPE inhibition, % at 9.99 µM; 1.7% of 350,000 active; in the data active means CPE inhibition above about 20%, passing the limit was not always enough; inconclusive means no clear call, values can overlap the other calls; tested in BHK-21 cells;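 further: 0% = median of neutral control wells and 100% = median of positive control wells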
ARNT TACC3 PPI: disruptors of human ARNT/TACC3 interaction; 0.66% of 390,000 active; Q9Y6A5; inhibition, % at 9.99 µM; AlphaScreen His-ARNT PAS-B/GST-TACC3 binding, luminescence; TACC3 fragment carries E629A point mutation;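 active means mean inhibition of replicates at least 50% and at least half of replicates each reaching 50%; inconclusive means half or more replicates reach 50% but mean below 50%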;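 further: 0% = complete ARNT plus TACC3 wells and 100% = ARNT alone without TACC3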
FGF22 binding: binders of recombinant human FGF22 by thermal shift. AID 651658. SYPRO orange fluorescence; percent of sucrose octasulfate shift, DMSO zero. activity (Tm shift, normalised), % at 9.99 µM. Q9HCT0. 1.5% of 340,000 active;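 active means mean Tm shift, scaled 0 neutral to 100 positive control, at about 1.3% or above, every replicate too, limit read from the data; inconclusive means no clear call, values can overlap the other calls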
Target sequence (Q9HCT0 whole entry, looked up): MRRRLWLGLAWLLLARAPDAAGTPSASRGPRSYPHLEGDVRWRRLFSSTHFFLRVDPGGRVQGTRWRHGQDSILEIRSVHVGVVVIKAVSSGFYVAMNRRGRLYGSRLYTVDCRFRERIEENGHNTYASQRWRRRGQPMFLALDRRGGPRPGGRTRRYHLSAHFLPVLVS
SIRT5 inh: sirtuin-5 (human) deacylase inhibition | AID 652115 | inhibition, % at 15 µM | Purified SirT5, succinyl-peptide AMC, trypsin-coupled fluorescence | Q9NXA8 | 1.1% of 330,000 active; in the data active means inhibition above about 15%; inconclusive means no clear call, values can overlap the other calls
Target sequence (Q9NXA8 whole entry, looked up): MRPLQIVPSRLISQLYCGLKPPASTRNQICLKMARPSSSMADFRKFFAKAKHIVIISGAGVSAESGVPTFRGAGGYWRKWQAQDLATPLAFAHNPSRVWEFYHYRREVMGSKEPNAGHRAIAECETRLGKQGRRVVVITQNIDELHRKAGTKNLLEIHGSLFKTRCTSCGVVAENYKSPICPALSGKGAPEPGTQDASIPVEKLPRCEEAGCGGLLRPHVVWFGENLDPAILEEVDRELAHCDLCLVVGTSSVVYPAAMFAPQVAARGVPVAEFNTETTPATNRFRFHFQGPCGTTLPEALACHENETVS
Xi reactivation: reactivates the inactive X chromosome in mouse fibroblasts; XiGFP mouse fibroblasts, % GFP-positive cells imaging, 3 d; cells co-treated with 5-aza-dC sensitizer; scaled so ellipticine positive control = 100%; activation, % at 7.58 µM; 0.055% of 360,000 active; AID 743238;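 active means mean normalized replicate activation at least 10% and every replicate at or above 10%; inconclusive means only one of the two criteria met; inactive means mean below 10% and not all replicates reach 10%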;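 further: 0% = median of on-plate neutral control wells and 100% = ellipticine 6 µM median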
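Material: XiGFP fibroblasts, SV40-immortalized. Buffer or medium: DMEM plus 5-aza-dC sensitizer. Compound: single concentration per compound, delivered by pin transfer. Times: 3 days compound exposure. Controls: ellipticine 6 µM.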
* = called active by the depositor; ? = inconclusive; . = no result shown; + = active, no number; ! = repeats disagree.

SMILES	FN deposit inh	DENV2 CPE	ARNT TACC3 PPI	FGF22 binding	SIRT5 inh	Xi reactivation
CC(C)NC(=O)Nc1cccc2c1O[C@H](CN(C)Cc1ccc(Oc3ccccc3)cc1)[C@@H](C)CN([C@@H](C)CO)C2=O	.	-1.6	+	-0.7	8.4	-0.2
CCCNC(=O)C[C@@H]1CC[C@@H]2[C@H](COC[C@H](O)CN2C(=O)c2ccc(F)cc2)O1	-14.5	.	1.6	-0.1	0.0	0.3
CC(=O)Nc1ccc(NC(=O)C(c2ccccc2)c2ccccc2)cc1	5.5	4.9	0.8	0.0	0.9	0.0
CC(=O)Nc1cccc(NC(=O)c2cccc3cccnc23)c1	-1.0	10.2	.	0.0	15.1*	0.5
Cc1cc(CNC(=O)CC2C(=O)NCCN2Cc2ccccc2C(F)(F)F)on1 (centres undefined)	.	-3.6	2.3	0.3	29.1*	0.0
COc1ccc(N2CCN(c3cc(C(=O)NC4CCCCC4)ncn3)CC2)cc1OC	16.6	22.2*	.	-0.3	-2.1	0.0
C/C=C/c1ccc([C@H]2[C@H](CO)N(C(=O)CC)[C@H]2CNC(=O)CC)cc1	.	-13.8	-10.4	-0.2	-1.1	0.0
CN(C)/C=N/S(=O)(=O)c1ccc(Cl)cc1	-2.6	-0.2	-0.1	43.0*	-0.8	0.0
CCOc1ccc(C(C)=O)cc1CSc1nc2nc(C)cc(C)n2n1	14.4	-1.9	6.7	43.2*	0.8	0.1
CO[C@@H](CN(C)Cc1cc(F)ccc1F)[C@H](C)CN([C@H](C)CO)S(=O)(=O)c1ccc(C)cc1	-4.9	4.9	2.2	0.2	-1.2	0.0
N#Cc1ccc(-c2ccc3c(c2)[C@@H]2[C@@H](CCN2C(=O)c2ccc4c(c2)OCO4)[C@H](CO)N3)cc1	6.5	-19.2	-4.4	0.0	2.1	0.3
COc1ccc(C(=O)Nc2ccc(CN3C(=O)[C@]4(O[C@H](CC(=O)N5Cc6ccccc6C[C@H]5CO)[C@@H]([Si](C)(C)c5ccc(OC)cc5)[C@@H]4C)c4ccccc43)cc2)cc1	.	0.2	-16.3	0.2	0.5	.
Cc1ccc(S(=O)(=O)N2[C@@H]3CNC[C@H]2C3c2ccc(-c3ccc(C#N)cc3)cc2)cc1 (some centres undefined)	-5.3	29.1*	.	.	-1.4	0.1
CS(=O)(=O)N1N=C(c2ccco2)CC1c1cccc([N+](=O)[O-])c1 (centres undefined)	3.4	-2.9	-46.7	0.0	-4.1	0.0
CCCNC(=O)N(C)C[C@H]1Oc2cc(C#CC3CC3)ccc2S(=O)(=O)N([C@H](C)CO)C[C@@H]1C	.	4.6	-15.2	0.0	3.9	1.7
O=C(CN1CCOc2ccccc21)NCc1ccco1	3.1	-5.7	0.3	0.0	.	-0.1
O=C(Nc1ccc2c(c1)[C@@H]1C[C@@H](CC(=O)N3CCc4ccccc4C3)O[C@H](CO)[C@@H]1O2)c1ccc2c(c1)OCO2	-11.0	-4.1	14.5	-0.1	0.6	0.1
Cc1noc(C)c1NC(=O)Nc1ccc2c(c1)C(=O)N([C@@H](C)CO)C[C@H](C)[C@@H](CN(C)C(=O)CCCN(C)C)OCCCC[C@@H](C)O2	.	86.3*	-2.5	0.2	-2.6	0.2
Cc1cc(NS(=O)(=O)c2ccc(Nc3nc(-c4sc(N)nc4C)cs3)cc2)no1	.	.	61.7*	.	.	.
COc1ccc(S(=O)(=O)N2CCOCC2)cc1NC(=O)COC(=O)c1[nH]c(C)c(C(C)=O)c1C	0.4	-5.0	-6.6	0.0	17.1*	-0.2
COc1ccc(C(=O)On2c(-c3ccc(Br)cc3)nc3ccccc3c2=O)cc1	1.5	3.1	.	0.6	-1.7	0.0
C[C@@H]1CN([C@H](C)CO)C(=O)c2cc(NC(=O)NC3CCCCC3)ccc2O[C@@H](C)CCCCO[C@@H]1CN(C)Cc1ccc(Cl)c(Cl)c1	-5.0	-4.1	3.1	-1.4	23.9*	0.0
C[C@H](CO)N1C[C@H](C)[C@@H](CN(C)C(=O)C2CCOCC2)Oc2ncc(-c3ccccc3)cc2C1=O	.	4.2	-1.9	0.0	20.8*	0.7
N#CC1(NC(=O)CSc2ccccn2)CCCCC1	-5.1	111.3*	1.8	-0.4	-1.9	0.0
CCN(CC(=O)NCc1cccs1)C(=O)/C=C/c1ccc(OC)cc1OC	1.4	30.4*	-2.8	0.0	1.2	0.0
SMILES	FN deposit inh	DENV2 CPE	ARNT TACC3 PPI	FGF22 binding	SIRT5 inh	Xi reactivation
COc1ccc(S(=O)(=O)N2CCC3(CC2)CN(C(=O)c2cccnc2)[C@@H](CO)c2c3c3ccc(OC)cc3n2C)cc1	.	6.6	.	-0.2	20.6*	0.1
COc1ccc2c3c(n(C)c2c1)[C@H](CO)N(C(=O)CC1CC1)CC31CN(Cc2nccs2)C1	.	-6.5	.	0.1	-5.6	0.3
O=S(=O)(c1cccc(F)c1)N1CC[C@@H]2[C@H]1c1cc(C#Cc3cccc(F)c3)ccc1N[C@@H]2CO	16.5	7.4	-2.4	0.1	.	0.0
COc1ccccc1NC(=O)N[C@@H]1CC[C@H](CCn2cc(-c3ccccc3)nn2)O[C@@H]1CO	.	13.3	-0.4	-0.1	4.3	0.2
CC(C)NC(=O)N(C)C[C@H]1Oc2ccc(NS(C)(=O)=O)cc2C(=O)N(C)C[C@H]1C	-2.8	.	.	.	.	0.2
COC(=O)C1=C(CS(=O)(=O)c2ccc(OC)c(OC)c2)NC(=O)NC1c1ccc(O)c(OC)c1 (centres undefined)	-5.5	5.6	0.8	-0.2	-1.3	0.0
CC(C)OC(=O)N(C)C[C@@H]1OCc2cn(nn2)CCCC(=O)N([C@@H](C)CO)C[C@@H]1C	-5.5	10.7	5.6	-0.1	15.7*	-0.4
COc1ccc(NC(=O)Nc2ccc3c(c2)C(=O)N([C@H](C)CO)C[C@H](C)[C@@H](CN(C)S(=O)(=O)c2cccs2)OCCCC[C@@H](C)O3)cc1	.	-0.7	0.9	-0.6	19.2*	-0.1
CO[C@H]1CN(C)C(=O)c2cc(NC(=O)C3CCCC3)ccc2OC[C@H](C)N(S(C)(=O)=O)C[C@H]1C	0.3	17.8	-4.3	0.1	0.4	0.3
Cc1ccc2nc3c(c(C(=O)OC4CCOC4=O)c2c1)CCCC3 (centres undefined)	-4.3	7.1	-7.9	42.9*	-3.5	0.0
CCCC(O)(c1ccccc1)C(CN1CCOCC1)c1ccccc1 (centres undefined)	-3.7	-1.6	-1.7	0.1	-4.0	0.0
O=C(C[C@@H]1C[C@@H]2c3cc(NC(=O)c4ccc5c(c4)OCO5)ccc3O[C@@H]2[C@H](CO)O1)NC1CCCC1	-9.9	38.4*	-3.1	0.3	1.3	0.0
O=C(N[C@@H]1C=C[C@@H](CC(=O)N2CCc3ccccc3C2)O[C@H]1CO)C1CC1	-2.7	-1.1	3.1	-0.1	0.3	-0.1
c1ccc(-c2nc3c(ccc4ccccc43)[nH]2)nc1	.	.	56.8*	.	.	.
COc1cccc(OC)c1C(=O)Nc1cc2c(cc1N1CCOCC1)n(C)c(=O)n2C	2.7	-5.0	-2.6	-0.1	0.3	0.1

Screens from PubChem.
